Converted amounts (≈) assume the structure as drawn. Where only a bound is given, the exact number is not on record here.

The values that follow come from ChEMBL document CHEMBL1777788, “Synthesis and in vitro antimicrobial activities of new (cyano-NNO-azoxy)pyrazole derivatives” (2011).

Assay type in all cases: functional
The subject of experiment [1] is Candida parapsilosis. Description: Antimicrobial activity against Candida parapsilosis ATCC 22019 after 48 hrs by microdilution broth method. The note with it: Lodderomyces parapsilosis, ATCC 22019, 48 h. The method in brief:
(§1)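 Yeasts were grown overnight on Sabouraud dextrose agar at 35°C, suspended in water, and adjusted at 530 nm to McFarland 0.5 (approximately 1-5 x 10^6 CFU/ml). They were then diluted 1:100 and 1:20 in RPMI 1640 with 0.165 M MOPS and 2% glucose. Compound in DMSO was tested at ten concentrations, 0.25–256 mg/L, with incubation at 35°C. At 48 h, MIC was read spectrophotometrically as 50% turbidity reduction versus growth control.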
(Dilution methods test growth across graded concentrations, often in twofold steps.)

Experiment [2] deals with Pichia kudriavzevii. Description: Antimicrobial activity against Candida krusei isolate 31 after 48 hrs by microdilution broth method. The note with it: isolate 31, 48 h. The method in brief:
as §1

The subject of experiment [3] is Candida albicans. Description: Antimicrobial activity against Candida albicans isolate 48 after 48 hrs by microdilution broth method. The note with it: isolate 48, 48 h. The method in brief: as §1
The subject of experiment [4] is Pichia kudriavzevii. Description: Antimicrobial activity against Candida krusei isolate 48 after 48 hrs by microdilution broth method.
In experiment [5] the test system is Nakaseomyces glabratus. Description: Antimicrobial activity against Candida glabrata isolate 30 after 48 hrs by microdilution broth method. The method in brief:
as §1

Experiment [6] relates to Cryptococcus deneoformans. Description: Antimicrobial activity against Cryptococcus neoformans var. neoformans isolate 27 after 48 hrs by microdilution broth method. The note with it: isolate 27, 48 h. The method in brief:
as §1

Experiment [7] deals with Candida tropicalis. Description: Antimicrobial activity against Candida tropicalis isolate 33 after 48 hrs by microdilution broth method. The note with it: isolate 33, 48 h. The method in brief:
as §1

Experiment [8] deals with Nakaseomyces glabratus. Description: Antimicrobial activity against Candida glabrata isolate 49 after 48 hrs by microdilution broth method. The method in brief:
as §1

Experiment [9] deals with Candida albicans. Description: Antimicrobial activity against Candida albicans isolate 47 after 48 hrs by microdilution broth method. The note with it: isolate 47, 48 h. The method in brief: as §1
Experiment [10] deals with Pichia kudriavzevii. Description: Antimicrobial activity against Candida krusei isolate 43 after 48 hrs by microdilution broth method.
In experiment [11] the test system is Nakaseomyces glabratus. Description: Antimicrobial activity against Candida glabrata isolate 32 after 48 hrs by microdilution broth method. The note with it: isolate 32, 48 h. The method in brief: as §1
Experiment [12] has as its system Candida tropicalis. Description: Antimicrobial activity against Candida tropicalis isolate 15 after 48 hrs by microdilution broth method. The note with it: isolate 15, 48 h. The method in brief:
as §1

The subject of experiment [13] is Candida parapsilosis. Description: Antimicrobial activity against Candida parapsilosis isolate 19 after 48 hrs by microdilution broth method. The note with it: Lodderomyces parapsilosis, isolate 19, 48 h. The method in brief: as §1
Experiment [14] concerns Candida albicans. Description: Antimicrobial activity against Candida albicans isolate 31 after 48 hrs by microdilution broth method. The note with it: isolate 31, 48 h. The method in brief:
as §1

In experiment [15] the test system is Candida parapsilosis. Description: Antimicrobial activity against Candida parapsilosis isolate 39 after 48 hrs by microdilution broth method. The note with it: Lodderomyces parapsilosis, isolate 39, 48 h. The method in brief:
(§2)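 Yeasts grown overnight on Sabouraud dextrose agar at 35°C, suspended in sterile water, and adjusted to McFarland 0.5 at 530 nm (about 1-5 x 10^6 CFU/ml), then diluted 1:100 and 1:20 in RPMI 1640 with 0.165 M MOPS and 2% glucose. Compound in DMSO tested at ten concentrations, 0.25-256 mg/L, at 35°C. MIC read spectrophotometrically at 48 h as 50% turbidity reduction versus growth control.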

For experiment [16], the system named is Candida tropicalis. Description: Antimicrobial activity against Candida tropicalis isolate 22 after 48 hrs by microdilution broth method. The note with it: isolate 22, 48 h. The method in brief:
as §1

For experiment [17], the system named is Candida parapsilosis. Description: Antimicrobial activity against Candida parapsilosis isolate 26 after 48 hrs by microdilution broth method. The note with it: Lodderomyces parapsilosis, isolate 26, 48 h. The method in brief: as §1
In experiment [18] the test system is Cryptococcus deneoformans. Description: Antimicrobial activity against Cryptococcus neoformans var. neoformans isolate 25 after 48 hrs by microdilution broth method. The note with it: isolate 25, 48 h. The method in brief:
as §1

For experiment [19], the system named is Pichia kudriavzevii. Description: Antimicrobial activity against Candida krusei ATCC 6258 after 48 hrs by microdilution broth method. The note with it: ATCC 6258, 48 h.
Experiment [20] has as its system Candida albicans. Description: Antimicrobial activity against Candida albicans ATCC 90028 after 48 hrs by microdilution broth method. The note with it: ATCC 90028, 48 h. The method in brief:
as §2

For experiment [21], the system named is Candida tropicalis. Description: Antimicrobial activity against Candida tropicalis isolate 11 after 48 hrs by microdilution broth method. The note with it: isolate 11, 48 h. The method in brief: as §1
The subject of experiment [22] is Cryptococcus deneoformans. Description: Antimicrobial activity against Cryptococcus neoformans var. neoformans isolate 14 after 48 hrs by microdilution broth method. The note with it: isolate 14, 48 h. The method in brief:
as §1

The test system of experiment [23] is Nakaseomyces glabratus. Description: Antimicrobial activity against Candida glabrata isolate 46 after 48 hrs by microdilution broth method. The method in brief:
as §1

Experiment [24] concerns Cryptococcus deneoformans. Description: Antimicrobial activity against Cryptococcus neoformans var. neoformans isolate 30 after 48 hrs by microdilution broth method. The note with it: isolate 30, 48 h. The method in brief: as §1

In general, MIC refers to the smallest concentration in the dilution series that meets the test's criterion for growth inhibition. For `Cc1nn(C)c(-c2cccs2)c1/[N+]([O-])=N/C#N`, the MIC in the experiment on Candida parapsilosis [1] stood at 32 µg/mL (≈ 129 µM); in the experiment on Pichia kudriavzevii [2], 1 µg/mL (≈ 4.04 µM); with Candida albicans [3] it was 4 µg/mL (≈ 16.2 µM); against Pichia kudriavzevii [4] it was 2 µg/mL (≈ 8.09 µM); with Nakaseomyces glabratus [5], 2 µg/mL (≈ 8.09 µM); in experiment [6], 0.25 µg/mL (≈ 1.01 µM). In addition, the MIC in the experiment with Candida tropicalis [7] is 32 µg/mL (≈ 129 µM); in the experiment on Nakaseomyces glabratus [8], 2 µg/mL (≈ 8.09 µM); in the experiment on Candida albicans [9], 4 µg/mL (≈ 16.2 µM); in the experiment with Pichia kudriavzevii [10], 1 µg/mL (≈ 4.04 µM); against Nakaseomyces glabratus [11], 2 µg/mL (≈ 8.09 µM); against Candida tropicalis [12], 64 µg/mL (≈ 259 µM). For the same molecule, the MIC against Candida parapsilosis [13] was 32 µg/mL (≈ 129 µM); against Candida albicans [14], 4 µg/mL (≈ 16.2 µM); in the experiment with Candida parapsilosis [15], 16 µg/mL (≈ 64.7 µM); against Candida tropicalis [16], 32 µg/mL (≈ 129 µM); in the experiment with Candida parapsilosis [17] it was 16 µg/mL (≈ 64.7 µM); in experiment [18], 0.5 µg/mL (≈ 2.02 µM). In addition, the MIC is 1 µg/mL (≈ 4.04 µM) with Pichia kudriavzevii [19]; 4 µg/mL (≈ 16.2 µM) in the experiment on Candida albicans [20]; 32 µg/mL (≈ 129 µM) in the experiment on Candida tropicalis [21]; 0.25 µg/mL (≈ 1.01 µM) in experiment [22]; 2 µg/mL (≈ 8.09 µM) in the experiment with Nakaseomyces glabratus [23]; 0.5 µg/mL (≈ 2.02 µM) in experiment [24].
Take `Cc1c(/[N+]([O-])=N/C#N)c(-c2ccco2)nn1C`: the MIC with Candida parapsilosis [1] was found to be 32 µg/mL (≈ 138 µM); in the experiment with Pichia kudriavzevii [2] it was 1 µg/mL (≈ 4.32 µM); in the experiment with Candida albicans [3], 4 µg/mL (≈ 17.3 µM); in the experiment on Pichia kudriavzevii [4], 2 µg/mL (≈ 8.65 µM); in the experiment on Nakaseomyces glabratus [5], 1 µg/mL (≈ 4.32 µM); in [6], 0.25 µg/mL (≈ 1.08 µM). Moreover, the MIC in the experiment with Candida tropicalis [7] was found to be 128 µg/mL (≈ 554 µM); with Nakaseomyces glabratus [8], 1 µg/mL (≈ 4.32 µM); against Candida albicans [9] it was 4 µg/mL (≈ 17.3 µM); in the experiment on Pichia kudriavzevii [10] it was 2 µg/mL (≈ 8.65 µM); in the experiment with Nakaseomyces glabratus [11], 2 µg/mL (≈ 8.65 µM); in the experiment on Candida tropicalis [12], 128 µg/mL (≈ 554 µM). The MIC in the experiment on Candida parapsilosis [13] was 64 µg/mL (≈ 277 µM); against Candida albicans [14], 2 µg/mL (≈ 8.65 µM); against Candida parapsilosis [15], 16 µg/mL (≈ 69.2 µM); in the experiment with Candida tropicalis [16], 128 µg/mL (≈ 554 µM); with Candida parapsilosis [17], 8 µg/mL (≈ 34.6 µM); in experiment [18], 0.25 µg/mL (≈ 1.08 µM). Further, the MIC came out at 1 µg/mL (≈ 4.32 µM) against Pichia kudriavzevii [19]; 1 µg/mL (≈ 4.32 µM) in the experiment on Candida albicans [20]; 32 µg/mL (≈ 138 µM) in the experiment on Candida tropicalis [21]; 0.25 µg/mL (≈ 1.08 µM) in [22]; 1 µg/mL (≈ 4.32 µM) in the experiment with Nakaseomyces glabratus [23]; 0.25 µg/mL (≈ 1.08 µM) in experiment [24].
For `Cc1c(/[N+]([O-])=N/C(N)=O)c(-c2cccs2)nn1C`, the MIC against Candida parapsilosis [1] was greater than 128 µg/mL; in the experiment on Pichia kudriavzevii [2], greater than 128 µg/mL; against Candida albicans [3] it was greater than 128 µg/mL; against Pichia kudriavzevii [4], greater than 128 µg/mL; against Nakaseomyces glabratus [5] it was greater than 128 µg/mL; in experiment [6], 64 µg/mL (≈ 241 µM). The minimum inhibitory concentration (MIC) against Candida tropicalis [7], against Nakaseomyces glabratus [8], with Candida albicans [9], in the experiment on Pichia kudriavzevii [10], against Nakaseomyces glabratus [11] and with Candida tropicalis [12] was greater than 128 µg/mL in each case. In addition, the MIC with Candida parapsilosis [13] was greater than 128 µg/mL; with Candida albicans [14], greater than 128 µg/mL; against Candida parapsilosis [15] it was greater than 128 µg/mL; in the experiment on Candida tropicalis [16] it was greater than 128 µg/mL; against Candida parapsilosis [17] it was greater than 128 µg/mL; in experiment [18] it was 128 µg/mL (≈ 482 µM). For the same molecule, the MIC against Pichia kudriavzevii [19] was greater than 128 µg/mL; against Candida albicans [20] it was greater than 128 µg/mL; against Candida tropicalis [21] it was greater than 128 µg/mL; in experiment [22], 64 µg/mL (≈ 241 µM); with Nakaseomyces glabratus [23], greater than 128 µg/mL; in experiment [24], 128 µg/mL (≈ 482 µM).
